Measurements from ChEMBL document CHEMBL5338825, “Structure-Based Discovery of Inhibitors of the SARS-CoV-2 Nsp14 N7-Methyltransferase” (J Med Chem, 2023).
Activity calls are given as the source filed them. No cut-off for these calls is given here.

Columns and labels:
Bacteria [1] = assay: Inhibition of beta-lactamase AmpC (unknown origin) at 3.8 uM pre-incubated with compound for 5 mins followed by substrate addition and measured after 1.5 mins by absorbance based plate reader analysis; settings: time 6.5 min
In short: (§1)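 AmpC at 2 nM preincubated 5 min with compound at room temperature in 50 mM KPi, pH 7.0, with 1% v/v DMSO. Started with 50 μM CENTA (read at 405 nm) or 50 μM nitrocefin (read at 490 nm), monitored 1 min 30 s. Initial rate taken as % of DMSO control. Top concentration in triplicate; eight-point half-log curves in triplicate where inhibition exceeded 40%.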

[2] = molecular target: Histone-lysine N-methyltransferase EHMT2 (Homo sapiens, UniProt Q96KQ7); assay: Inhibition of human G9a using biotin-tagged Histone H3 and 3H-SAM as substrate incubated for 1 hrs by TopCount scintillation proximity assay
In short: (§2)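 Radiometric concentration–response for IC50, run on panel methyltransferases showing more than 50% inhibition at a 10 μM screen. Triplicate.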

[3] = molecular target: Histone-lysine N-methyltransferase EHMT1 (Homo sapiens, UniProt Q9H9B1); assay: Inhibition of human GLP using biotin-tagged Histone H3 and 3H-SAM as substrate incubated for 1 hrs by TopCount scintillation proximity assay; in short: as §2
Bacteria [4] = assay: Inhibition of beta-lactamase AmpC (unknown origin) at 3.8 uM pre-incubated with compound for 5 mins followed by substrate addition and measured after 1.5 mins in the presence of 0.01% Triton-X 100 by absorbance based plate reader analysis
In short: (§3)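 AmpC detergent-reversal assay: 50 mM KPi, pH 7.0, with 1% v/v DMSO and 0.01% v/v Triton X-100. Enzyme at 2 nM preincubated 5 min with compound, then 50 μM CENTA (405 nm) or nitrocefin (490 nm) added. Absorbance followed for 1 min 30 s and rate normalised to DMSO. Eight-point half-log curves in triplicate.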

[5] = molecular target: Replicase polyprotein 1ab (Severe acute respiratory syndrome coronavirus 2) (UniProt P0DTD1); assay: Reversible binding affinity to Cys387 of N-terminal 6His/SUMO-tagged SARS-CoV-2 NSP14 expressed in Escherichia coli Rosetta 2 (DE3) PlysS cells using 5'GpppACCCCCCCCC-Biotin 3' and 3H-SAM as substrates incubated for 2 hrs by mass spectrometry analysis
In short: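 Nsp14 incubated with 20-fold molar excess of compound for 2 h at 20 °C, then taken into 0.1% formic acid. Separated by HPLC on a 5–95% acetonitrile/water gradient and analysed by ESI time-of-flight MS for protein mass shift.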

Homo sapiens [6] = species: Homo sapiens; assay: Inhibition of MDH (unknown origin) using oxaloacetic acid as substrate at 3.8 uM preincubated with compound for 5 mins followed by substrate addition and measured after 1.5 min in the presence of NADH and 0.01% Triton-X 100 by absorbance based plate reader analysis; settings: time 6.5 min
In short: (§4)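 Detergent-reversal MDH assay: 50 mM KPi, pH 7.0, with 1% v/v DMSO and 0.01% v/v Triton X-100. Enzyme at 2 nM preincubated 5 min with compound, then started with 200 μM NADH plus 200 μM oxaloacetate. A340 read for 1 min 30 s, rate normalised to DMSO control. Eight-point half-log curves in triplicate.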

[7] = molecular target: Replicase polyprotein 1ab (Severe acute respiratory syndrome coronavirus 2) (UniProt P0DTD1); assay: Inhibition of N-terminal 6His/SUMO-tagged SARS-CoV-2 NSP14 expressed in Escherichia coli Rosetta 2 (DE3) PlysS cells using 5'GpppACCCCCCCCC-Biotin 3' and 3H-SAM as substrates at 100 uM incubated for 30 mins by TopCount scintillation proximity assay relative to control
[8] = Aggregation property of the compound in KPi buffer at pH 7.0 assessed as formation of colloid-like particles at 3.8 uM by dynamic light scattering analysis; format: physicochemical; settings: pH 7, 3.8 µM
In short: (§5)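 Compounds diluted as 8-point half-log series in filtered 50 mM KPi, pH 7.0, with 1% v/v DMSO final. Particles detected by dynamic light scattering, triplicate at each concentration. CAC taken as the intersection of separate nonlinear fits to aggregating (>10^6 scattering intensity) and non-aggregating data.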

Homo sapiens [9] = species: Homo sapiens; assay: Inhibition of MDH (unknown origin) using oxaloacetic acid as substrate at 3.8 uM preincubated with compound for 5 mins followed by substrate addition and measured after 1.5 min in the presence of NADH by absorbance based plate reader analysis; settings: time 6.5 min
In short: (§6)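 MDH assay at room temperature in 50 mM KPi, pH 7.0, with 1% v/v DMSO final. Compound preincubated 5 min with 2 nM enzyme. Reaction started with 200 μM NADH plus 200 μM oxaloacetic acid, and absorbance followed at 340 nm for 1 min 30 s. Initial rate divided by the DMSO control rate. Single top concentration in triplicate; eight-point half-log curves in triplicate where inhibition exceeded 40%.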

[10] = molecular target: Replicase polyprotein 1ab (Severe acute respiratory syndrome coronavirus 2) (UniProt P0DTD1); assay: Reversible covalent inhibition of N-terminal 6His/SUMO-tagged SARS-CoV-2 NSP14 expressed in Escherichia coli Rosetta 2 (DE3) PlysS cells using 5'GpppACCCCCCCCC-Biotin 3' and 3H-SAM as substrates at 10 fold IC50 concentration incubated for 60 mins by rapid dilution method
In short: (§7)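 Jump dilution: Nsp14 at 100-fold its assay concentration (assay level 1.5 nM) preincubated with compound for 1 h at room temperature. Then diluted 100-fold into assay buffer containing RNA substrate and SAM, and recovery of methyltransferase activity monitored.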

[11] = molecular target: Replicase polyprotein 1ab (Severe acute respiratory syndrome coronavirus 2, UniProt P0DTD1); assay: Inhibition of N-terminal 6His/SUMO-tagged SARS-CoV-2 NSP14 expressed in Escherichia coli Rosetta 2 (DE3) PlysS cells using 5'GpppACCCCCCCCC-Biotin 3' and 3H-SAM as substrates incubated for 30 mins by TopCount scintillation proximity assay
[12] = molecular target: Protein arginine N-methyltransferase 9 (Homo sapiens, UniProt Q6P2P2); assay: Inhibition of human PRMT9 using biotin-tagged SAP145 and 3H-SAM as substrate incubated for 1 hrs by TopCount scintillation proximity assay; in short: as §2
[13] = molecular target: Histone-lysine N-methyltransferase SMYD3 (Homo sapiens, UniProt Q9H7B4); assay: Inhibition of human SMYD3 using biotin-tagged MAP3K2 and 3H-SAM as substrate incubated for 1 hrs by TopCount scintillation proximity assay
In short: (§8)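 Radiometric human methyltransferase assay. Enzymes showing >50% inhibition at a 10 μM single-point screen went on to concentration–response in triplicate to derive IC50.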

[14] = molecular target: T1, Histone-lysine N-methyltransferase 2A (Homo sapiens, UniProt Q03164); assay: Inhibition of human MLL1 using biotin-tagged Histone H3 and 3H-SAM as substrate incubated for 1 hrs by TopCount scintillation proximity assay; in short: as §2
T1 sequence (Q03164 1-2718 limits assumed): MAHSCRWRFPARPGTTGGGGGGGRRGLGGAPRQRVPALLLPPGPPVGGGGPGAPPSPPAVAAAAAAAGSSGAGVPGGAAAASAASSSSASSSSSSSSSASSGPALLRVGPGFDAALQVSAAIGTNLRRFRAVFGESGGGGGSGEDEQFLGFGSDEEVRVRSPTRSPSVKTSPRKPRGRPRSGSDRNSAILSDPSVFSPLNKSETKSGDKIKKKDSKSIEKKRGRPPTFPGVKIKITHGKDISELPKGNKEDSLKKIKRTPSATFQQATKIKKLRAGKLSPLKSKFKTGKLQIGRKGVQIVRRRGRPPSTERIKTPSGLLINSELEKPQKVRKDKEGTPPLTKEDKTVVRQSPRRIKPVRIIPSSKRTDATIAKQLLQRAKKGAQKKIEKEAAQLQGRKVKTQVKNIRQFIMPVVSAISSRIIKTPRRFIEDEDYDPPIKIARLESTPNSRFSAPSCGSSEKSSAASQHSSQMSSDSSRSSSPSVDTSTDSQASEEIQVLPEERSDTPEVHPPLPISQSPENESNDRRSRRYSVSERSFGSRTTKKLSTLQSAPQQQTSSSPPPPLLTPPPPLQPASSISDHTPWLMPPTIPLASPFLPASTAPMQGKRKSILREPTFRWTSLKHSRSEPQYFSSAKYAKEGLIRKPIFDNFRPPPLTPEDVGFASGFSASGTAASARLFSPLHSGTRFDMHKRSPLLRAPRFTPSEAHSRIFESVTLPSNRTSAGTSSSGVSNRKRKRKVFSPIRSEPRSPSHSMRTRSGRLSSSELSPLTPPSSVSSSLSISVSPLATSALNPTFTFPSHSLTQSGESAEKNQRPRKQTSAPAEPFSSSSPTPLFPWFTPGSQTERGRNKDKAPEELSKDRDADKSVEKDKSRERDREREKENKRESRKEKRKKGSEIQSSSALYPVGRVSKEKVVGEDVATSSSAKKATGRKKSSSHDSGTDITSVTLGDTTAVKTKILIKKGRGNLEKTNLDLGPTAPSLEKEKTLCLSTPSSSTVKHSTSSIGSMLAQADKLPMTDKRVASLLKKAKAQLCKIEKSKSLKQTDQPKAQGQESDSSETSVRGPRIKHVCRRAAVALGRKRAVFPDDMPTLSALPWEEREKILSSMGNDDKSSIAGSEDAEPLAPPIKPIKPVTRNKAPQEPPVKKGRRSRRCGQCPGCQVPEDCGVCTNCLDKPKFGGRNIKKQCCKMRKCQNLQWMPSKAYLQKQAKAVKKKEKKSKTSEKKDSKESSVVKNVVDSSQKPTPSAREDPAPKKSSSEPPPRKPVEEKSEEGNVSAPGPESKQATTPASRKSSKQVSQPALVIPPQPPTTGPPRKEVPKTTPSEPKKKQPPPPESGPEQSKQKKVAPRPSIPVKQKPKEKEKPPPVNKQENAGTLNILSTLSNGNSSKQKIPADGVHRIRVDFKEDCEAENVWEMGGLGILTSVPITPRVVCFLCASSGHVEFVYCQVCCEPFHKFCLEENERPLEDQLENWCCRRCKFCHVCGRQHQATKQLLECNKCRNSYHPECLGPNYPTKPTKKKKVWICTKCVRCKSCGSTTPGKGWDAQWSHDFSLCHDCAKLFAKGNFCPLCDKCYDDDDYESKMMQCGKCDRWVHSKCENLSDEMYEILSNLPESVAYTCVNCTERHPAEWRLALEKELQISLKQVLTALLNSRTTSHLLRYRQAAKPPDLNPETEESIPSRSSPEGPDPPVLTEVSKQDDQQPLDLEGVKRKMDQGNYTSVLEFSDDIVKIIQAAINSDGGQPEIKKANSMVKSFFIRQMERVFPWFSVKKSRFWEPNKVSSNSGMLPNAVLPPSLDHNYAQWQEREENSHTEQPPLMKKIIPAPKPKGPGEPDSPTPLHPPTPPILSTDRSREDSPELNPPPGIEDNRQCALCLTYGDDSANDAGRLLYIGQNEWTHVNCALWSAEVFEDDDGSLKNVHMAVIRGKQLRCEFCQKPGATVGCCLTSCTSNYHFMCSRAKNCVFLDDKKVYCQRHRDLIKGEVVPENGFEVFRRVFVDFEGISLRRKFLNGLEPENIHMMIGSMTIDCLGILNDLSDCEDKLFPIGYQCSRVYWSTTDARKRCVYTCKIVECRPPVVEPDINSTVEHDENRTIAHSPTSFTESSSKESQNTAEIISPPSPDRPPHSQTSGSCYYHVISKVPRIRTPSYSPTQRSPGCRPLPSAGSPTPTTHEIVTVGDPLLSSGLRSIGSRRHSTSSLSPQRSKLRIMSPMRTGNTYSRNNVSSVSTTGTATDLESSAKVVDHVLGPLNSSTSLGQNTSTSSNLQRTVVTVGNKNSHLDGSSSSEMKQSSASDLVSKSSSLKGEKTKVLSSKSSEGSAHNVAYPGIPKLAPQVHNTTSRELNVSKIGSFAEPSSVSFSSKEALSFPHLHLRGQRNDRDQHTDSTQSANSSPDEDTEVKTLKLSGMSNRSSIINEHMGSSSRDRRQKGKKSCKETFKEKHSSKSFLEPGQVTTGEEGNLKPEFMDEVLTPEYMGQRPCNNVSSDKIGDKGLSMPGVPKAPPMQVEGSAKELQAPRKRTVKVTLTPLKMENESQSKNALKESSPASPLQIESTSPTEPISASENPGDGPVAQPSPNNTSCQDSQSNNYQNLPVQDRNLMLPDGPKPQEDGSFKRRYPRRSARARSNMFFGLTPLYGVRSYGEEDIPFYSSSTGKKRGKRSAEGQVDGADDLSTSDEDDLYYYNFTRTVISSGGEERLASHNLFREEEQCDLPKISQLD
T1 sequence (Q03164 2719-3969 limits assumed): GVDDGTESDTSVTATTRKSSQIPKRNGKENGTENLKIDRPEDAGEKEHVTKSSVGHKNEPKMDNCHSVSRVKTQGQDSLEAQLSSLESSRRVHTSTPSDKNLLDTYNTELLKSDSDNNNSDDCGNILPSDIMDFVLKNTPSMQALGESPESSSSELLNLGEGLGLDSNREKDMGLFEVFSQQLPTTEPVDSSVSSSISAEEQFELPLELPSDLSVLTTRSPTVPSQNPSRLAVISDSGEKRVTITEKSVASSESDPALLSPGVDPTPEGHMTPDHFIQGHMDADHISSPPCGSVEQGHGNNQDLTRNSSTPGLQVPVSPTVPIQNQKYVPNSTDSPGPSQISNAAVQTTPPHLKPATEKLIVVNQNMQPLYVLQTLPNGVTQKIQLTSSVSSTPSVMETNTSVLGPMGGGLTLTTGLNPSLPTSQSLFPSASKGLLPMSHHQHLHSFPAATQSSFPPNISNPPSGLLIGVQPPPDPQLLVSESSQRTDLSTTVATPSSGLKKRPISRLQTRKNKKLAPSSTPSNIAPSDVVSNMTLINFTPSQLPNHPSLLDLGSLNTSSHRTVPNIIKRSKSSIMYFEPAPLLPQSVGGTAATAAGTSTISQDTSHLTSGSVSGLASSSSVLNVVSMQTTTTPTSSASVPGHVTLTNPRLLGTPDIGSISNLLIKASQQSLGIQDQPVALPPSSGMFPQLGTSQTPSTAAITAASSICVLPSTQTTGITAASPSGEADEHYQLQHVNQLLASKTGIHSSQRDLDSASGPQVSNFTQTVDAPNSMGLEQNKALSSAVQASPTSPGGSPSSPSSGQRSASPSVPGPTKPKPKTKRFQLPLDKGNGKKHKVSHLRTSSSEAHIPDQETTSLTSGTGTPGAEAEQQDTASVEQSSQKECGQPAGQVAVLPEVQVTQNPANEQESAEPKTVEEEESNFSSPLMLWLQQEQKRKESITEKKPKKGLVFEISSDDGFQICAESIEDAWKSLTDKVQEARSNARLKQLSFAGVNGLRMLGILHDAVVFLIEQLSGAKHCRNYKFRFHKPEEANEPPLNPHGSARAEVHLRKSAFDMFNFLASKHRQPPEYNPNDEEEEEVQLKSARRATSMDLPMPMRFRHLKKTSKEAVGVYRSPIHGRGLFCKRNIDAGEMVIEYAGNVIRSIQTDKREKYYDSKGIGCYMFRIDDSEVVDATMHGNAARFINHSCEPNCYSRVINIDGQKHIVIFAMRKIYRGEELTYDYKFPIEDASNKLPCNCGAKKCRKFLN

[15] = molecular target: T2, Protein arginine N-methyltransferase 3 (Homo sapiens, UniProt O60678); assay: Inhibition of human PRMT3 using biotin-tagged Histone H4 and 3H-SAM as substrate incubated for 1 hrs by TopCount scintillation proximity assay; in short: as §2
Target sequence in this assay (O60678 whole entry): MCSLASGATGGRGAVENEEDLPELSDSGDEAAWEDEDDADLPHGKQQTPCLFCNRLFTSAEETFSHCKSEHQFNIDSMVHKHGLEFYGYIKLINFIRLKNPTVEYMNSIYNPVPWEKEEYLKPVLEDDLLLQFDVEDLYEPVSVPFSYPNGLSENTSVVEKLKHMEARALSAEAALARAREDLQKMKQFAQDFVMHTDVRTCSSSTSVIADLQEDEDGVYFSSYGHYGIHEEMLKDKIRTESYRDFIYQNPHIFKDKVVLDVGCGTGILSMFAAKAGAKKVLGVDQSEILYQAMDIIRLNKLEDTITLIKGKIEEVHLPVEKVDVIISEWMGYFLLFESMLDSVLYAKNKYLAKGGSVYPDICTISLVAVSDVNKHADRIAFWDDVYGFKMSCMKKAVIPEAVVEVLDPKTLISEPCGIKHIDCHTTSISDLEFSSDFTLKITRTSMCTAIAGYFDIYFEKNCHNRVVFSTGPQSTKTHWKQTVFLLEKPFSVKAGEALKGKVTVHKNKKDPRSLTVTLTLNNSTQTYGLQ

[16] = molecular target: Histone-lysine N-methyltransferase SMYD3 (Homo sapiens) (UniProt Q9H7B4); assay: Inhibition of human SMYD3 using biotin-tagged MAP3K2 and 3H-SAM as substrate at 6 uM incubated for 1 hrs by TopCount scintillation proximity assay relative to control
Bacteria [17] = assay: Inhibition of beta-lactamase AmpC (unknown origin) pre-incubated with compound for 5 mins followed by substrate addition and measured after 1.5 mins by absorbance based plate reader analysis; settings: time 6.5 min; in short: as §1
Homo sapiens [18] = species: Homo sapiens; assay: Inhibition of MDH (unknown origin) using oxaloacetic acid as substrate preincubated with compound for 5 mins followed by substrate addition and measured after 1.5 min in the presence of NADH by absorbance based plate reader analysis; settings: time 6.5 min; in short: as §6
[19] = molecular target: RNA 5'-monophosphate methyltransferase (Homo sapiens) (UniProt Q7Z5W3); assay: Inhibition of human BCDIN3D using biotin-tagged microRNA-145 and 3H-SAM as substrate at 6 uM incubated for 1 hrs by TopCount scintillation proximity assay relative to control
[20] = molecular target: Replicase polyprotein 1ab (Severe acute respiratory syndrome coronavirus 2) (UniProt P0DTD1); assay: Competitive inhibition of N-terminal 6His/SUMO-tagged SARS-CoV-2 NSP14 expressed in Escherichia coli Rosetta 2 (DE3) PlysS cells using 5'GpppACCCCCCCCC-Biotin 3' and 3H-SAM as substrates at increasing concentration incubated for 30 mins by TopCount scintillation proximity assay
In short: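 Competition pattern read from IC50 shifts. […] Separately, SAM fixed at 1.25 μM (5× Km) with RNA varied up to 0.5 μM (10× Km). A linear rise of IC50 with substrate concentration was taken as competitive inhibition.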

Bacteria [21] = assay: Inhibition of beta-lactamase AmpC (unknown origin) pre-incubated with compound for 5 mins followed by substrate addition and measured after 1.5 mins in the presence of 0.01% Triton-X 100 by absorbance based plate reader analysis; settings: time 6.5 min; in short: as §3
[22] = molecular target: RNA 5'-monophosphate methyltransferase (Homo sapiens, UniProt Q7Z5W3); assay: Inhibition of human BCDIN3D using biotin-tagged microRNA-145 and 3H-SAM as substrate incubated for 1 hrs by TopCount scintillation proximity assay; in short: as §2
[23] = molecular target: T3, Histone-lysine N-methyltransferase, H3 lysine-79 specific (Homo sapiens, UniProt Q8TEK3); assay: Inhibition of human DOT1L using chicken nucleosome and 3H-SAM as substrate incubated for 1 hrs by TopCount scintillation proximity assay; in short: as §2
[24] = molecular target: T2, Protein arginine N-methyltransferase 3; assay: Inhibition of human PRMT3 using biotin-tagged Histone H4 and 3H-SAM as substrate at 6 uM incubated for 1 hrs by TopCount scintillation proximity assay relative to control
[25] = molecular target: T4, Protein arginine N-methyltransferase 1 (Homo sapiens, UniProt Q99873); assay: Inhibition of human PRMT1 using biotin-tagged Histone H4 and 3H-SAM as substrate incubated for 1 hrs by TopCount scintillation proximity assay; in short: as §2
Target sequence in this assay (Q99873 whole entry): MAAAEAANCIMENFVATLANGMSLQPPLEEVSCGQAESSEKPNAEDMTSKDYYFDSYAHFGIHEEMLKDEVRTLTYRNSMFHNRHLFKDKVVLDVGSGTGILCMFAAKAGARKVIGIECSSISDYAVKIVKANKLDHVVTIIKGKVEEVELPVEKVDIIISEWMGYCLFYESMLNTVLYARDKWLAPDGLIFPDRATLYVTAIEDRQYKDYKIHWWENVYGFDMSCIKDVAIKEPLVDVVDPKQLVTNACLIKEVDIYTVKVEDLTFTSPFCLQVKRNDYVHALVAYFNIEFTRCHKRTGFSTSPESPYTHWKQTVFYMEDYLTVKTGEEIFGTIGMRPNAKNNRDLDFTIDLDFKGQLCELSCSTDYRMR

Homo sapiens [26] = species: Homo sapiens; assay: Inhibition of MDH (unknown origin) using oxaloacetic acid as substrate preincubated with compound for 5 mins followed by substrate addition and measured after 1.5 min in the presence of NADH and 0.01% Triton-X 100 by absorbance based plate reader analysis; settings: time 6.5 min; in short: as §4
[27] = molecular target: Histone-lysine N-methyltransferase SUV39H1 (Homo sapiens) (UniProt O43463); assay: Inhibition of human SUV39H1 using Biotin-tagged histone H3 and 3H-SAM as substrate at 6 uM incubated for 1 hrs by TopCount scintillation proximity assay relative to control
[28] = Aggregation property of the compound in KPi buffer at pH 7.0 assessed as formation of colloid-like particles by dynamic light scattering analysis; format: physicochemical; in short: as §5
[29] = molecular target: Replicase polyprotein 1ab (Severe acute respiratory syndrome coronavirus 2) (UniProt P0DTD1); assay: Non-covalent inhibition of N-terminal 6His/SUMO-tagged SARS-CoV-2 NSP14 expressed in Escherichia coli Rosetta 2 (DE3) PlysS cells using 5'GpppACCCCCCCCC-Biotin 3' and 3H-SAM as substrates at 10 fold IC50 concentration incubated for 60 mins by rapid dilution method; in short: as §7
[30] = molecular target: T1, Histone-lysine N-methyltransferase 2A; assay: Inhibition of human MLL1 using biotin-tagged Histone H3 and 3H-SAM as substrate at 6 uM incubated for 1 hrs by TopCount scintillation proximity assay relative to control
[31] = molecular target: Protein arginine N-methyltransferase 9 (Homo sapiens) (UniProt Q6P2P2); assay: Inhibition of human PRMT9 using biotin-tagged SAP145 and 3H-SAM as substrate at 6 uM incubated for 1 hrs by TopCount scintillation proximity assay relative to control
[32] = molecular target: T4, Protein arginine N-methyltransferase 1; assay: Inhibition of human PRMT1 using biotin-tagged Histone H4 and 3H-SAM as substrate at 6 uM incubated for 1 hrs by TopCount scintillation proximity assay relative to control
Target sequence in this assay (Q99873 whole entry, looked up): as the sequence (Q99873 whole entry) above

[33] = molecular target: Histone-lysine N-methyltransferase EHMT1 (Homo sapiens) (UniProt Q9H9B1); assay: Inhibition of human GLP using biotin-tagged Histone H3 and 3H-SAM as substrate at 6 uM incubated for 1 hrs by TopCount scintillation proximity assay relative to control
[34] = molecular target: T3, Histone-lysine N-methyltransferase, H3 lysine-79 specific; assay: Inhibition of human DOT1L using chicken nucleosome and 3H-SAM as substrate at 6 uM incubated for 1 hrs by TopCount scintillation proximity assay relative to control
[35] = molecular target: Histone-lysine N-methyltransferase SUV39H1 (Homo sapiens, UniProt O43463); assay: Inhibition of human SUV39H1 using Biotin-tagged histone H3 and 3H-SAM as substrate incubated for 1 hrs by TopCount scintillation proximity assay; in short: as §8

N#Cc1ccc(NC(=O)c2cc(C=O)n3c2CCCC3)c2cc(O)ccc12
inhibition (Bacteria [1]): Active | IC50 [2]: 30 µM | IC50 [3]: 14 µM | inhibition (Bacteria [4]): inactive | Activity [5]: Active | inhibition (Homo sapiens [6]): inactive | inhibition [7]: > 50% | Activity [8]: Active | inhibition (Homo sapiens [9]): Active | inhibition [10]: Active | IC50 [11]: 8 µM

O=C(COC(=O)c1cc(-c2ccoc2)n[nH]1)Nc1ccc(Br)cc1
IC50 [12]: 11 µM | IC50 [13]: 8 µM | IC50 [14]: 16 µM | IC50 [15]: 11 µM | inhibition [16]: > 50% | IC50 [3]: 26 µM | inhibition (Bacteria [17]): inactive | inhibition (Homo sapiens [18]): Active | inhibition [19]: > 50% | inhibition [20]: Active | inhibition (Bacteria [21]): inactive | IC50 [22]: 11 µM | IC50 [23]: 7 µM | inhibition [24]: > 50% | IC50 [25]: 15 µM | inhibition (Homo sapiens [26]): inactive | inhibition [27]: > 50% | Activity [28]: Active | inhibition [29]: Active | inhibition [30]: > 50% | inhibition [31]: > 50% | IC50 [11]: 2.2 µM | inhibition [32]: > 50% | inhibition [33]: > 50% | inhibition [34]: > 50% | IC50 [35]: 4 µM
